Data from publication PMC6402543 (Nature, 2018).
Values after ≈ are worked out from the molar mass of the structure shown. Like-named read-outs stand apart in the source and are kept apart here.

Key:
[1] = test system: L. donovani axenic amastigotes; experiment: Cidal axenic amastigote assay; type: cell-based; conditions: Leishmania donovani, read-out: Cidal axenic EC50
[2] = test system: THP-1 cells; experiment: THP-1 host cell toxicity in the intra-macrophage assay; type: cell-based; conditions: Homo sapiens, THP-1, read-out: THP-1 EC50
[3] = test system: L. donovani clinical isolates (LV9, SUKA 001, BHU1, DD8); type: cell-based, Leishmania donovani
[4] = test system: L. donovani promastigotes (LdBOB); experiment: Promastigote drug sensitivity assay; type: cell-based, Leishmania donovani; conditions: for EC50: Leishmania donovani
[5] = test system: L. donovani intramacrophage amastigotes (INMAC); experiment: Intra macrophage drug sensitivity assay; type: cell-based, Leishmania donovani; conditions: 5 RES clone 1 vs WT intramacrophage amastigotes
[6] = test system: L. donovani axenic amastigotes; experiment: Rate-of-kill of axenic amastigotes; type: cell-based, Leishmania donovani
[7] = test system: L. donovani promastigotes (LdBOB); experiment: Cell cycle analysis; type: cell-based, Leishmania donovani; conditions: 5x EC50 for 8 h
[8] = Solubility in simulated physiological media; type: physicochemical; conditions: fed simulated intestinal fluid (FeSSIF), pH 6.5
[9] = Stability in microsomes; type: in vitro ADME, mouse (CD1); conditions: Mouse; 0.5 μM
Summary of the method: (§1)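 Liver microsomes of each stated species were incubated with test compound at 0.5 µM. Intrinsic clearance (Cli) is reported in mL/min/g tissue.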

[10] = Stability in microsomes; type: in vitro ADME, rat (Sprague Dawley); conditions: Rat; 0.5 μM
Summary of the method: as §1

[11] = Stability in microsomes; type: in vitro ADME, dog (beagle); conditions: Dog; 0.5 μM
Summary of the method: as §1

[12] = Stability in microsomes; type: in vitro ADME; conditions: Human; 0.5 μM
Summary of the method: as §1

[13] = Stability in hepatocytes; type: in vitro ADME, mouse (CD1); conditions: Mouse; 0.5 μM
Summary of the method: (§2)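 Test compound was incubated with hepatocytes of the stated species at 0.5 µM. The read-out is intrinsic clearance (Cli), expressed as mL/min/g tissue.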

[14] = Stability in hepatocytes; type: in vitro ADME, rat (Sprague Dawley); conditions: Rat; 0.5 μM
Summary of the method: as §2

[15] = Stability in hepatocytes; type: in vitro ADME, dog (beagle); conditions: Dog; 0.5 μM
Summary of the method: as §2

[16] = Stability in hepatocytes; type: in vitro ADME; conditions: Human; 0.5 μM
Summary of the method: as §2

[17] = Mouse pharmacokinetics; type: in vivo, Mouse (male, CD1); conditions: for F% based on AUC(0-inf): mouse
[18] = Rat pharmacokinetics; type: in vivo, Rat (male, SD)
[19] = test system: L. donovani amastigotes (LV9); experiment: In vivo efficacy, mouse model of VL; parameters: species or system Leishmania donovani; conditions: 25 mg/kg bid, 10 days, oral
Summary of the method: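 Each treatment arm used 5 mice. Regimens were dosed once daily (uid) or twice daily (bid) for 5 or 10 days, and bid dosing for 10 days was run over a dose range. Parasite burden was scored as Leishman Donovan Units: amastigotes per 500 nucleated cells multiplied by organ weight in g. Read-out was reduction in parasite load.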

[20] = Rat 7-day repeat dose oral toxicology; type: in vivo, rat (male Wistar Han); conditions: all doses tested
[21] = Non-GLP preclinical assessment of cardiovascular effects and genotoxicity
[22] = test system: L. donovani amastigotes (LV9); conditions: uid; cited from earlier work
[23] = male, CD1, mouse, whole blood, iv, 1 mg/kg
[24] = male, CD1, mouse, whole blood, po, 10 mg/kg
[25] = male, CD1, mouse, whole blood, po, 100 mg/kg
[26] = male, CD1, mouse, whole blood, po, 300 mg/kg
[27] = male, Sprague Dawley, whole blood, iv, 1 mg/kg
[28] = male, Sprague Dawley, whole blood, po, 10 mg/kg
[29] = male, Sprague Dawley, whole blood, po, 100 mg/kg
[30] = male, Sprague Dawley, whole blood, po, 300 mg/kg

## C[C@H]1CN(c2n[nH]c3nc(N[C@H]4CC[C@H](NS(=O)(=O)CCC(F)(F)F)CC4)ncc23)CCO1 [Compound 7]
[1]
  EC50: 100 nM
[2]
  EC50: > 50000 nM
[3]
  Variation in potency against a panel of Leishmania clinical-derived lines: less than 10 fold
[4]; 4-resistant clone 1, fold resistance vs wild type
  Fold: 20
[4]; 4-resistant clone 2, fold resistance vs wild type
  Fold: 24
[4]; 4-resistant clone 3, fold resistance vs wild type
  Fold: 48
[4]; 5-resistant clone 1, fold resistance vs wild type
  Fold: 41
[4]; 5-resistant clone 2, fold resistance vs wild type
  Fold: 35
[4]; 5-resistant clone 3, fold resistance vs wild type
  Fold: 22
[4]; CRK12MUT and CYC9 co-overexpressing
  EC50 relative to WT: ~ 6 fold
[4]; CRK12MUT overexpressing
  EC50 relative to WT: ~ 3.4 fold
[4]; CRK12WT and CYC9 co-overexpressing
  EC50 relative to WT: ~ 3 fold
[4]; read-out: pEC50 (SD), 4-resistant clone 1 promastigotes (converted)
  EC50: 1580 nM
[4]; read-out: pEC50 (SD), 4-resistant clone 2 promastigotes (converted)
  EC50: 2000 nM
[4]; read-out: pEC50 (SD), 4-resistant clone 3 promastigotes (converted)
  EC50: 3980 nM
[4]; read-out: pEC50 (SD), 5-resistant clone 1 promastigotes (converted)
  EC50: 3160 nM
[4]; read-out: pEC50 (SD), 5-resistant clone 2 promastigotes (converted)
  EC50: 3160 nM
[4]; read-out: pEC50 (SD), 5-resistant clone 3 promastigotes (converted)
  EC50: 2000 nM
[4]; read-out: pEC50 (SD), Wild type (Age-matched) promastigotes (converted)
  EC50: 50.1 nM
[4]; read-out: pEC50 (SD), Wild type (Start clone) promastigotes (converted)
  EC50: 79.4 nM
[4]; Wild type (Age-matched) promastigotes, fold vs wild type
  Fold: 1
[4]; Wild type (Start clone) promastigotes, fold vs wild type
  Fold: 1
[5]
  Fold difference: 5
[6]; 0.2 μM
  Time at which compound was cytocidal: 96 h
[6]; 1.8 μM
  Time at which compound was cytocidal: 48 h
[7]
  Effect on cell-cycle progression: accumulation of cells in G1 and in G2/M and a decrease in the proportion of cells in S phase
[8]
  solubility at 4 h: 25 µg/mL (≈ 50.9 µM)
[9]
  Microsomes Cli: 0.52 mL/min/g tissue
[10]
  Microsomes Cli: <0.5 mL/min/g tissue
[11]
  Microsomes Cli: <0.4 mL/min/g tissue
[12]
  Microsomes Cli: 0.71 mL/min/g tissue
[13]
  Hepatocytes Cli: 0.84 mL/min/g tissue
[14]
  Hepatocytes Cli: 0.77 mL/min/g tissue
[15]
  Hepatocytes Cli: 0.31 mL/min/g tissue
[16]
  Hepatocytes Cli: 0.5 mL/min/g tissue
[17]; [23]
  AUC(0-inf): 104 ± 26 ng·h/mL
  Vd: 4 ± 0.5 L/kg
  clearance: 169 ± 50 mL/min/kg
  half-life: 0.3 ± 0.04 h
[17]; [24]
  AUC(0-inf): 1460 ± 362 ng·h/mL
  Cmax: 561 ± 148 ng/mL
  Tmax: 2 h
[17]; [25]
  AUC(0-inf): 39400 ± 23800 ng·h/mL
  Cmax: 8810 ± 1970 ng/mL
  Tmax: 3 h
[17]; [26]
  AUC(0-inf): 66200 ng·h/mL
  Cmax: 11400 ± 4210 ng/mL
  Tmax: 5 h
[17]; oral 10 mg/kg
  F% based on AUC(0-inf): >100%
[17]; oral 100 mg/kg
  F% based on AUC(0-inf): >100%
[17]; oral 300 mg/kg
  F% based on AUC(0-inf): >100%
[18]; [27]
  AUC(0-inf): 1510 ± 782 ng·h/mL
  Vd: 0.4 ± 0.1 L/kg
  clearance: 14 ± 9 mL/min/kg
  half-life: 0.4 ± 0.2 h
[18]; [28]
  AUC(0-inf): 6480 ± 2490 ng·h/mL
  Cmax: 1040 ± 261 ng/mL
  Tmax: 2 h
[18]; [29]
  AUC(0-inf): 61200 ± 23600 ng·h/mL
  Cmax: 8470 ± 3750 ng/mL
  Tmax: 7.3 h
[18]; [30]
  AUC(0-inf): 136000 ± 24800 ng·h/mL
  Cmax: 14800 ± 2680 ng/mL
  Tmax: 7.3 h
[18]; oral 10 mg/kg
  F% based on AUC(0-inf): 46 ±18%
[18]; oral 100 mg/kg
  F% based on AUC(0-inf): 40 ± 15%
[18]; oral 300 mg/kg
  F% based on AUC(0-inf): 51 ± 22%
[19]
  Reduction in parasite load: 99%
[20]
  Adverse effects (clinical chemistry and histopathology): no significant adverse effects
[21]
  Cardiovascular effects and genotoxicity: did not reveal any issues that would prevent further development

## CCCCCCCCCCCCCCCCOP(=O)([O-])OCC[N+](C)(C)C [miltefosine]
[22]
  ED90 in a mouse model: 27 mg/kg
